Experimental data pooled from the literature.
Lines come from different studies, so protocols differ.
Observed: cell growth or viability

CC(C)C[C@H](NC(=O)[C@H](CO)NC(=O)[C@H](CO)NC(=O)CNC(=O)[C@@H]1CCCN1C(=O)[C@H](Cc1ccc(O)cc1)NC(=O)[C@H](CC(C)C)NC(=O)[C@H](CO)NC(=O)[C@H](CS)NC(=O)[C@H](CC(C)C)NC(=O)[C@@H](N)CC(C)C)C(=O)O
IC50 (NCI-H1975; MTT; 72 h): > 100 µM

C[C@H](NC(=O)[C@H](Cc1c[nH]c2ccccc12)NC(=O)CNC(=O)[C@H](CCCNC(=N)N)NC(=O)[C@H](Cc1c[nH]c2ccccc12)NC(=O)[C@H](Cc1c[nH]c2ccccc12)NC(=O)[C@H](CO)NC(=O)[C@H](CO)NC(=O)[C@H](Cc1c[nH]c2ccccc12)NC(=O)CN)C(=O)N[C@@H](CCCCN)C(=O)N[C@@H](Cc1c[nH]c2ccccc12)C(=O)N[C@@H](C)C(=O)N[C@@H](CO)C(=O)N[C@@H](CCCCN)C(=O)NCC(=O)N[C@@H](Cc1c[nH]c2ccccc12)C(=O)NCC(=O)N[C@@H](CCCCN)C(N)=O
IC50 (HEK293; MTT): 34.1 µM

N.N.[Cl][Pt][Cl]
IC50 (KARPAS-422; ATP luminescence; 72 h): 7.16 µM

CC[C@H](C)[C@H](NC(=O)[C@H](CO)NC(=O)[C@H](CO)NC(=O)[C@H](Cc1ccccc1)NC(=O)CN)C(=O)N[C@@H](Cc1ccccc1)C(=O)N[C@@H](CCCCNC(=N)N)C(=O)NCC(=O)N[C@H](C(=O)N[C@@H](C)C(=O)N[C@@H](CCCCNC(=N)N)C(=O)N[C@@H](Cc1ccccc1)C(=O)N[C@@H](C)C(=O)N[C@@H](CO)C(=O)N[C@@H](CCCCNC(=N)N)C(=O)NCC(=O)N[C@@H](CC(C)C)C(=O)NCC(=O)N[C@@H](CCCCNC(=N)N)C(N)=O)C(C)C
IC50 (HEK293; MTT): > 100 µM

N.N.[Cl][Pt][Cl]
IC50 (HEK293; MTT; 48 h): 17.6 µM

CC[C@H](C)[C@H](NC(=O)CN)C(=O)NCC(=O)N[C@@H](C)C(=O)N[C@H](C(=O)N[C@@H](CC(C)C)C(=O)N[C@@H](CCCCN)C(=O)N[C@H](C(=O)N[C@@H](CC(C)C)C(=O)N[C@H](C(=O)N[C@H](C(=O)NCC(=O)N[C@@H](CC(C)C)C(=O)N1CCC[C@H]1C(=O)N[C@@H](C)C(=O)N[C@@H](CC(C)C)C(=O)N[C@H](C(=O)N[C@@H](CO)C(=O)N[C@@H](Cc1c[nH]c2ccccc12)C(=O)N[C@H](C(=O)N[C@@H](CCCCN)C(=O)N[C@@H](CCCNC(=N)N)C(=O)N[C@@H](CCCCN)C(=O)N[C@@H](CCCNC(=N)N)C(=O)N[C@@H](CCC(N)=O)C(=O)N[C@@H](CCC(N)=O)C(N)=O)[C@@H](C)CC)[C@@H](C)CC)[C@@H](C)O)[C@@H](C)O)C(C)C)C(C)C
IC50 (HEK293; MTT; 24 h): 4.66 µM

Cc1ncsc1-c1ccc([C@H](C)NC(=O)[C@@H]2C[C@@H](O)CN2C(=O)[C@@H](c2cc(N3CCC(CN4CCC(OC5CC(Oc6cc(N7C8CCC7CN(c7cc(-c9ccccc9O)nnc7N)C8)ccn6)C5)CC4)CC3)no2)C(C)C)cc1 (some centres unmarked)
IC50 (HCC515; ATP luminescence; 7 days): 0.0529 µM

[C-]#[O+].[C-]#[O+].[C-]#[O+].[C-]#[O+].[C-]#[O+].[C-]#[O+].[C-]#[O+].[C-]#[O+].[C-]#[O+].[C-]#[O+].[Mn].[Mn]
IC50 (HEK293; MTT; 48 h): 5.44 µM
